In ChEMBL document CHEMBL1130289, “Polyanion inhibitors of human immunodeficiency virus and other viruses. 5. Telomerized anionic surfactants derived from amino acids” (J Med Chem, 1997):

Legend:
Human alphaherpesvirus 2 = assay: Concentration required to inhibit HSV-2(G) induced cytopathicity in E6SM cells by 50%; details: Human alphaherpesvirus 2, E6SM
[1] = system: Human immunodeficiency virus 2; assay: Concentration required to inhibit HIV-2 induced cytopathicity in MT-4 cells by 50%; format: functional, organism-based; details: Human immunodeficiency virus 2, MT4
In short: (§1)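 MT-4 cells were infected with HIV-1 (strain HTLV-IIIB/LAI) or HIV-2 (strain LAV-2 ROD) and exposed to compound. IC50 is the concentration that inhibited HIV-induced cytopathicity by 50%. Values are means of two separate experiments.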

Coxsackievirus = assay: Concentration required to inhibit Coxsackie induced cytopathicity in HeLa cells by 50%; format: functional, organism-based
In short: (§2)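 Virus was added to the cell monolayers in the presence of compound. Incubation continued until the viral cytopathic effect was scored. IC50 is the concentration that reduced virus-induced cytopathicity by 50%.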

Human betaherpesvirus 5 [2] = assay: Concentration required to inhibit HCMV(AD169) induced cytopathicity in HEL cells by 50%; format: functional, organism-based; details: Human betaherpesvirus 5, HEL
In short: as §2

E6SM = assay: Minimum cytotoxic concentration required to cause a microscopically detectable alteration of normal cell morphology in E6SM cells; format: functional, Homo sapiens
In short: (§3)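 Uninfected E6SM, HeLa or Vero cells were exposed to compound and examined by microscopy. MCC is the lowest concentration causing a detectable alteration of normal cell morphology.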

Tacaribe virus = assay: Concentration required to inhibit Tacaribe induced cytopathicity in Vero cells by 50%; format: functional, cell-based; details: Mammarenavirus tacaribeense
[3] = system: Human immunodeficiency virus 1; assay: Concentration required to inhibit by 50% syncytium formation between MOLT-4 cells and HIV-1(IIIB); format: functional, organism-based; details: Human immunodeficiency virus 1, MOLT-4
In short: (§4)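 Uninfected MOLT-4 cells were co-cultured with HUT-78 cells chronically infected with HIV-1 (IIIB) or HIV-2 (ROD), in the presence of compound. The end point was syncytium formation, and IC50 is the concentration giving 50% inhibition. Values are means of two separate experiments.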

Human alphaherpesvirus 1 [4] = assay: Concentration required to inhibit HSV-1 TK-(B2006) induced cytopathicity in E6SM cells by 50%; details: Human alphaherpesvirus 1, E6SM
Sindbis virus = assay: Concentration required to inhibit Sindbis induced cytopathicity in Vero cells by 50%; format: functional, organism-based
In short: as §2

Semliki Forest virus = assay: Concentration required to inhibit forest induced cytopathicity in Vero cells by 50%; format: functional, organism-based
In short: as §2

Vero = assay: Minimum cytotoxic concentration required to cause a microscopically detectable alteration of normal cell morphology in Vero cells; format: functional, Chlorocebus sabaeus
In short: as §3

Junin virus = assay: Concentration required to inhibit Junin induced cytopathicity in Vero cells by 50%; format: functional, organism-based; details: Mammarenavirus juninense
Human alphaherpesvirus 1 [5] = assay: Concentration required to inhibit HSV-1(KOS) induced cytopathicity in E6SM cells by 50%; details: Human alphaherpesvirus 1, E6SM
HEL = assay: Minimum cytotoxic concentration required to cause a microscopically detectable alteration of normal cell morphology in HEL cells; format: functional, Homo sapiens
Human respirovirus 3 = assay: Concentration required to inhibit parainfluenza-3 induced cytopathicity in Vero cells by 50%; format: functional, organism-based; details: Human respirovirus 3, Vero
In short: as §2

Poliovirus 1 = assay: Concentration required to inhibit Polio-1 induced cytopathicity in HeLa cells by 50%; format: functional, organism-based; details: Enterovirus C
HeLa = assay: Minimum cytotoxic concentration required to cause a microscopically detectable alteration of normal cell morphology in HeLa cells; format: functional, Homo sapiens
In short: as §3

[6] = system: Human immunodeficiency virus 1; assay: Inhibitory concentration required to inhibit HIV-induced cytopathicity in CEM-4 cells by 50% based in the MTT assay; Not active; format: functional, organism-based
[7] = system: Human immunodeficiency virus 1; assay: Concentration required to inhibit HIV-1 induced cytopathicity in MT-4 cells by 50%; format: functional, organism-based; details: Human immunodeficiency virus 1, MT4
In short: as §1

[8] = system: Human immunodeficiency virus 2; assay: Concentration required to inhibit by 50% syncytium formation between MOLT-4 cells and HIV-2 (ROD) infected HUT-78 cells; format: functional, organism-based; details: Human immunodeficiency virus 2, MOLT-4
In short: as §4

CEM-4 = assay: Cytotoxic concentration required to reduce the viability of uninfected cells by 50% after 5 days of incubation in the presence on CEM-4 cells.; format: functional; details: Homo sapiens, CEM-4, 120 h
In short: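 Uninfected CEM-4 cells were incubated with compound for 5 days. CC50 is the concentration that reduced viability by 50%. Values average at least two separate experiments.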

Human betaherpesvirus 5 [9] = assay: Concentration required to inhibit HCMV(Davis) induced cytopathicity in HEL cells by 50%; format: functional, organism-based; details: Human betaherpesvirus 5, HEL
In short: as §2

Vaccinia virus = assay: Concentration required to inhibit Vaccinia induced cytopathicity in E6SM cells by 50%; format: functional, organism-based; details: Orthopoxvirus vaccinia
[10] = system: Vesicular stomatitis virus; assay: Concentration required to inhibit vesicular stomatitis induced cytopathicity in E6SM cells by 50%; format: functional, organism-based
MT4 = assay: Concentration required to reduce the viability of mock-infected MT-4 cells by 50%; format: functional; details: Homo sapiens
In short: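 Mock-infected MT-4 cells were exposed to compound. CC50 is the concentration that reduced cell viability by 50%. Values are means of two separate experiments.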

[11] = system: Mammalian orthoreovirus 1; assay: Concentration required to inhibit reovirus-1 induced cytopathicity in Vero cells by 50%; format: functional, organism-based; details: Mammalian orthoreovirus 1, Vero
In short: as §2

[12] = system: Human immunodeficiency virus 1; assay: Inhibitory concentration required to inhibit HIV-induced cytopathicity in CEM-4 cells by 50% based in the MTT assay; format: functional, organism-based; details: Human immunodeficiency virus 1, CEM-4

## CCCCCCCCCCCCSCCCCCCCCCCCCC(=O)NCCCCCCCCCCC(=O)NCCC(=O)[O-].[Na+]
Human alphaherpesvirus 2
  IC50: 20 µg/mL
[1]
  IC50: 12 µg/mL
Coxsackievirus
  IC50: > 200 µg/mL
Human betaherpesvirus 5 [2]
  IC50: 25 µg/mL
E6SM
  MMC: >200 µg/mL
Tacaribe virus
  IC50: 50 µg/mL
[3]
  IC50: 10 µg/mL
Human alphaherpesvirus 1 [4]
  IC50: 20 µg/mL
Sindbis virus
  IC50: > 200 µg/mL
Semliki Forest virus
  IC50: > 200 µg/mL
Vero
  MMC: >200 µg/mL
Junin virus
  IC50: 43 µg/mL
Human alphaherpesvirus 1 [5]
  IC50: 20 µg/mL
HEL
  MMC: >50 µg/mL
Human respirovirus 3
  IC50: > 200 µg/mL
Poliovirus 1
  IC50: > 200 µg/mL
HeLa
  MMC: >200 µg/mL
[6]
  IC50: Not Active
[7]
  IC50: 3 µg/mL
[8]
  IC50: 10 µg/mL
CEM-4
  CC50: 42 µg/mL
Human betaherpesvirus 5 [9]
  IC50: 20 µg/mL
Vaccinia virus
  IC50: > 200 µg/mL
[10]
  IC50: > 200 µg/mL
MT4
  CC50: > 250 µg/mL
[11]
  IC50: > 200 µg/mL

## CCCCCCCCCCCCSCCCCCCCCCCCCCCCCC(=O)NCCCCCCCCCCC(=O)NCCC(=O)[O-].[Na+]
[6]
  IC50: Not Active
CEM-4
  CC50: > 100 µg/mL

## CCCCCCCCCCCCSCCCCCCCCCCCCCCCCCCC(=O)N(C)CCCCCCCCCCC(=O)[O-].[Na+]
[6]
  IC50: Not Active
CEM-4
  CC50: > 200 µg/mL

## CCCCCCCCCCCCSCCCCCCCCCCCCCCCCCCCCCCCCCCCCC(=O)NCCCCCCCCCCC(=O)NCC(=O)[O-].[Na+]
[12]
  IC50: 194 µg/mL
CEM-4
  CC50: > 300 µg/mL

## CCCCCCCCCCCCSCCCCCCCCC(=O)N(CC)CCCCCCCCCCC(=O)[O-].[Na+]
[12]
  IC50: 25 µg/mL
CEM-4
  CC50: 100 µg/mL

## CCCCCCCCCCCCSCCCCCCCCCCCCCCCCCCCCCCCCCCCCCCC(=O)N(CC)CCCCCCCCCCC(=O)NCC(=O)[O-].[Na+]
[12]
  IC50: 4 µg/mL
CEM-4
  CC50: 80 µg/mL

## CCCCCCCCCCCCSCCCCCCCCC(=O)NCCCCCCCCCCC(=O)[O-].[Na+]
[6]
  IC50: Not Active
CEM-4
  CC50: 29 µg/mL

## CCCCCCCCCCCCSCCCCCCCCCCC(=O)N(CC)CCCCCCCCCCC(=O)NCC(=O)[O-].[Na+]
[12]
  IC50: 120 µg/mL
CEM-4
  CC50: > 100 µg/mL

## CCCCCCCCCCCCSCCCCCCCCCCCCCCCCCCCCCCCCCCCCCCCCCCCCCCCCC(=O)N(C)CCCCCCCCCCC(=O)[O-].[Na+]
[6]
  IC50: Not Active
CEM-4
  CC50: > 200 µg/mL

## CCCCCCCCCCCCSCCCCCCCCCCCCCCCCCCCCCCCCCCCCCCCCCCCCCCCCCCCCCCCCCCCCCCCCCCCCC(=O)N(CC)CCCCCCCCCCC(=O)NCCC(=O)[O-].[Na+]
[6]
  IC50: Not Active
CEM-4
  CC50: > 100 µg/mL

## CCCCCCCCCCCCSCCCCCCCCCCCCCCCCCCCCCCCCCCCCCCCCCCC(=O)N(CC)CCCCCCCCCCC(=O)NC(CCC(=O)[O-])C(=O)O.[Na+] (configuration not stated)
[12]
  IC50: 25 µg/mL
CEM-4
  CC50: > 300 µg/mL

## CCCCCCCCCCCCSCCCCCCCCCCCCCCC(=O)NCCCCCCCCCCC(=O)NCC(=O)[O-].[Na+]
[12]
  IC50: 15 µg/mL
CEM-4
  CC50: > 300 µg/mL

## CCCCCCCCCCCCSCCCCCCC(=O)NCCCCCCCCCCC(=O)NCC(=O)[O-].[Na+]
[6]
  IC50: Not Active
CEM-4
  CC50: 118 µg/mL

## CCCCCCCCCCCCSCCCCCCCCCCCCCCCCCCCCC(=O)N(CC)CCCCCCCCCCC(=O)NC(CCC(=O)[O-])C(=O)O.[Na+] (configuration not stated)
[12]
  IC50: 46 µg/mL
CEM-4
  CC50: > 300 µg/mL
